Experimental data from ChEMBL document CHEMBL1133378, “Synthesis and evaluation of daunorubicin-paclitaxel dimers” (Bioorg Med Chem Lett, 2000).

What was measured:
Format in all cases: functional, cell-based
Conditions in all cases: Homo sapiens
MES-SA/Dx5 [1] = experiment: The compound was evaluated for the growth inhibition of Dx5 w/PSC cell lines using MTT assay.
In short: (§1)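 MTT assay: MES-SA (uterine tumor) or P-gp-overexpressing MES-SA/Dx5 cells seeded at 80,000 cells/mL, grown 24 h at 37 C in humidified 5% CO2, then drug-exposed at serial dilutions for 72 h. MTT (5 mg/mL stock in PBS) added for 3 h, formazan dissolved in 0.1 N HCl-isopropanol, absorbance read at 570 nm. IC50 from plotted data, mean of 8-16 determinations.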

MES-SA = experiment: The compound was evaluated for the growth inhibition of MES-SA uterine tumor cell lines using MTT assay.; in short: as §1
MES-SA/Dx5 [2] = experiment: The compound was evaluated for the growth inhibition of Dx5 cell lines using MTT assay.; in short: as §1

| Compound | IC50 (MES-SA/Dx5 [1]) | IC50 (MES-SA) | IC50 (MES-SA/Dx5 [2]) |
| --- | --- | --- | --- |
| COc1cccc2c1C(=O)c1c(O)c3c(c(O)c1C2=O)C[C@@](O)(C(C)=O)C[C@@H]3OC1CC(NC(=O)c2ccccc2C(=O)NCCC(=O)O[C@@H]2C[C@@H]3OC[C@]3(OC(C)=O)C3[C@@H](OC(=O)c4ccccc4)[C@@]4(O)C[C@@H](OC(=O)[C@@H](O)[C@H](NC(=O)c5ccccc5)c5ccccc5)C(C)=C([C@H](OC(C)=O)C(=O)[C@]32C)C4(C)C)C(O)C(C)O1 (stereo partly specified) | 0.036 µM | 0.099 µM | 16 µM |
| COc1cccc2c1C(=O)c1c(O)c3c(c(O)c1C2=O)C[C@@](O)(C(C)=O)C[C@@H]3OC1CC(NC(=O)CCCC(=O)NCCC(=O)O[C@@H]2C[C@@H]3OC[C@]3(OC(C)=O)C3[C@@H](OC(=O)c4ccccc4)[C@@]4(O)C[C@@H](OC(=O)[C@@H](O)[C@H](NC(=O)c5ccccc5)c5ccccc5)C(C)=C([C@H](OC(C)=O)C(=O)[C@]32C)C4(C)C)C(O)C(C)O1 (stereo partly specified) | 1.1 µM | 0.95 µM | > 50 µM |
| COc1cccc2c1C(=O)c1c(O)c3c(c(O)c1C2=O)C[C@@](O)(C(C)=O)C[C@@H]3OC1CC(NC(=O)c2ccc(C(=O)NCCC(=O)O[C@@H]3C[C@@H]4OC[C@]4(OC(C)=O)C4[C@@H](OC(=O)c5ccccc5)[C@@]5(O)C[C@@H](OC(=O)[C@@H](O)[C@H](NC(=O)c6ccccc6)c6ccccc6)C(C)=C([C@H](OC(C)=O)C(=O)[C@]43C)C5(C)C)cc2)C(O)C(C)O1 (stereo partly specified) | 1 µM | 1 µM | 10 µM |
| COc1cccc2c1C(=O)c1c(O)c3c(c(O)c1C2=O)C[C@@](O)(C(C)=O)C[C@@H]3OC1CC(NC(=O)CCCCC(=O)NCCC(=O)O[C@@H]2C[C@@H]3OC[C@]3(OC(C)=O)C3[C@@H](OC(=O)c4ccccc4)[C@@]4(O)C[C@@H](OC(=O)[C@@H](O)[C@H](NC(=O)c5ccccc5)c5ccccc5)C(C)=C([C@H](OC(C)=O)C(=O)[C@]32C)C4(C)C)C(O)C(C)O1 (stereo partly specified) | – | 2.3 µM | > 50 µM |
| COc1cccc2c1C(=O)c1c(O)c3c(c(O)c1C2=O)C[C@@](O)(C(C)=O)C[C@@H]3OC1CC(NC(=O)CCC(=O)NCCC(=O)O[C@@H]2C[C@@H]3OC[C@]3(OC(C)=O)C3[C@@H](OC(=O)c4ccccc4)[C@@]4(O)C[C@@H](OC(=O)[C@@H](O)[C@H](NC(=O)c5ccccc5)c5ccccc5)C(C)=C([C@H](OC(C)=O)C(=O)[C@]32C)C4(C)C)C(O)C(C)O1 (stereo partly specified) | – | 0.7 µM | > 50 µM |
| COc1cccc2c1C(=O)c1c(O)c3c(c(O)c1C2=O)C[C@@](O)(C(C)=O)C[C@@H]3O[C@H]1C[C@H](N)[C@H](O)[C@H](C)O1 [DAUNORUBICIN] | 0.014 µM | 0.021 µM | 2 µM |
| CC(=O)O[C@H]1C(=O)[C@@]2(C)C([C@H](OC(=O)c3ccccc3)[C@]3(O)C[C@H](OC(=O)[C@H](O)[C@@H](NC(=O)c4ccccc4)c4ccccc4)C(C)=C1C3(C)C)[C@]1(OC(C)=O)CO[C@@H]1C[C@@H]2O.COc1cccc2c1C(=O)c1c(O)c3c(c(O)c1C2=O)C[C@@](O)(C(C)=O)C[C@@H]3OC1CC(N)C(O)C(C)O1 (stereo partly specified) [MIXTURE OF DAUNORUBICIN AND PACLITAXEL] | – | 0.011 µM | 1 µM |
| CC(=O)O[C@H]1C(=O)[C@@]2(C)[C@H]([C@H](OC(=O)c3ccccc3)[C@]3(O)C[C@H](OC(=O)[C@H](O)[C@@H](NC(=O)c4ccccc4)c4ccccc4)C(C)=C1C3(C)C)[C@]1(OC(C)=O)CO[C@@H]1C[C@@H]2O [PACLITAXEL] | 0.0003 µM | 0.0006 µM | 2.7 µM |
